Reference: ChEMBL document CHEMBL1125259, “Lipophilic glycosyl phosphotriester derivatives of AZT: synthesis, NMR transmembrane transport study, and antiviral activity” (1991)

Assays:
Type in all cases: functional
CCRF-CEM [1] = assay: Concentration that reduced by 50% the HIV induced CPE (cytopathic effect) on day 22.; settings: Homo sapiens, 528 h, read-out: ED50 (the source's name)
In short: (§1)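 CEM-C113 cells (1×10^5 cells/mL) were infected with HIV-1 LAV-Bru or mock-infected, with compound dilutions in triplicate, for at least 7 days. Medium with or without drug was renewed every 3–4 days for longer runs. MTT absorbance was read at 540 nm. CD50 = 50% reduction of mock-infected absorbance; ED50 = dose giving 50% protection from CPE. Values are averages of at least two experiments.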

[2] = molecular target: Human immunodeficiency virus type 1 reverse transcriptase (Human immunodeficiency virus 1) (UniProt Q72547); assay: Compound ability to inhibit the production of HIV reverse transcriptase (RT) in culture supernatant of CEM-CL13 on at 26 days at a concentration 0.2 uM
In short: (§2)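 CEM-C113 cells in RPMI 1640 with 5% heat-inactivated FCS and polybrene (2 µg/mL) were plated at 1×10^5 cells/mL with compound in PBS, in triplicate, and infected with HIV-1 LAV-Bru. From day 7, every 3–4 days, fresh medium with or without drug was added and 50 µL supernatant was taken for RT microassay. The RT microassay used poly(rA)-oligo(dT) and (methyl-³H)dTTP for 1 h at 37 °C, with TCA precipitation, read as cpm/50 µL.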

[3] = molecular target: Human immunodeficiency virus type 1 reverse transcriptase (Human immunodeficiency virus 1) (UniProt Q72547); assay: Compounds were evaluated for anti-RT activity at 0 days of culture
In short: (§3)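 HIV-1 (12 500 CCID50) was preincubated with compound at 25 µM final for 60 min at 37 °C, pelleted by ultracentrifugation and resuspended. RT was measured at once with poly(rA)-oligo(dT) and ³H-dTTP (1 h, 37 °C, cpm). Treated virus was then put on CEM-C113 cells for 60 min and replaced with compound-free medium. Supernatant RT was read at days 7 and 9.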

CCRF-CEM [4] = assay: Concentration that reduced by 50% the HIV induced CPE (cytopathic effect) on day 11.; settings: Homo sapiens, 264 h, read-out: ED50 (the source's name); in short: as §1
CCRF-CEM [5] = assay: Concentration required to reduce the viability of uninfected cells (CEM-CL13) by 50% on day 11.; settings: Homo sapiens, 264 h, read-out: CD50 (the source's name); in short: as §1
[6] = molecular target: Human immunodeficiency virus type 1 reverse transcriptase (Human immunodeficiency virus 1) (UniProt Q72547); assay: Compound ability to inhibit the production of HIV reverse transcriptase (RT) in preinfected PBL (peripheral blood lymphocytes) at 7 days at a concentration 1 uM
In short: (§4)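 PBL were infected with HIV-1 for 1 h at 37 °C, washed twice, and resuspended in complete medium with 10% interleukin-2 and anti-human α-interferon (1000 units/mL). Cells were plated at 1×10^6 cells/well with or without compound. At each time point, 50 µL supernatant was taken for RT assay ([³H]dTTP incorporation, cpm).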

[7] = molecular target: Human immunodeficiency virus type 1 reverse transcriptase (Human immunodeficiency virus 1) (UniProt Q72547); assay: Compound ability to inhibit the production of HIV reverse transcriptase (RT) in culture supernatant of monocytic U937 on at 14 days at a concentration 1 uM
In short: (§5)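 HIV-1-infected monocytic U937 cultures were kept up to 14 days with compound. Supernatant RT activity was measured as for CEM-C113, as [³H] cpm/50 µL. % inhibition = 100 − 100 × (cpm of treated samples / cpm of control virus).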

[8] = molecular target: Human immunodeficiency virus type 1 reverse transcriptase (Human immunodeficiency virus 1) (UniProt Q72547); assay: Percent inhibition measured as the production of HIV reverse transcriptase (RT) in culture supernatant of monocytic U937 on at 7 days at a concentration 1 uM
In short: (§6)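 U937 cells in RPMI 1640 with 5% heat-inactivated FCS, penicillin, streptomycin and polybrene (2 μg/mL), 37 °C, 5% CO2. Infected with HIV-1 LAV-Bru; compounds diluted in PBS. 50 μL supernatant aliquots were assayed for RT: 1 h, 37 °C, pH 7.8, Mg2+, poly(rA)-oligo(dT), [3H]dTTP, TCA-pyrophosphate stop, filter counting. % inhibition = 100 − 100 × (treated cpm / virus-control cpm).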

CCRF-CEM [9] = assay: Concentration required to reduce the viability of uninfected cells (CEM-CL13) by 50% on day 19.; settings: Homo sapiens, 456 h, read-out: CD50 (the source's name); in short: as §1
[10] = molecular target: Human immunodeficiency virus type 1 reverse transcriptase (Human immunodeficiency virus 1) (UniProt Q72547); assay: Percent inhibition evaluated for anti-RT activity at 7 days of culture; parameters: concentration or dose not given beside the values; settings: concentration not given here; in short: as §3
CCRF-CEM [11] = assay: Concentration required to reduce the viability of uninfected cells (CEM-CL13) by 50% on day 22.; settings: Homo sapiens, 528 h, read-out: CD50 (the source's name); in short: as §1
[12] = molecular target: Human immunodeficiency virus type 1 reverse transcriptase (Human immunodeficiency virus 1) (UniProt Q72547); assay: Compound ability to inhibit the production of HIV reverse transcriptase (RT) in culture supernatant of monocytic U937 on at 11 days at a concentration 1 uM; in short: as §5
[13] = molecular target: Human immunodeficiency virus type 1 reverse transcriptase (Human immunodeficiency virus 1) (UniProt Q72547); assay: Compound ability to inhibit the production of HIV reverse transcriptase (RT) in preinfected PBL (peripheral blood lymphocytes) at 10 days at a concentration 5 uM; in short: as §4
[14] = molecular target: Human immunodeficiency virus type 1 reverse transcriptase (Human immunodeficiency virus 1) (UniProt Q72547); assay: Compounds were evaluated for anti-RT activity at 7 days of culture; in short: as §3
[15] = molecular target: Human immunodeficiency virus type 1 reverse transcriptase (Human immunodeficiency virus 1) (UniProt Q72547); assay: Compounds were evaluated for anti-RT activity by MTT dose and % cell / viability was reported at 13 days of culture
[16] = molecular target: Human immunodeficiency virus type 1 reverse transcriptase (Human immunodeficiency virus 1) (UniProt Q72547); assay: Compound ability to inhibit the production of HIV reverse transcriptase (RT) in preinfected PBL (peripheral blood lymphocytes) at 21 days at a concentration 5 uM; in short: as §4
[17] = molecular target: Human immunodeficiency virus type 1 reverse transcriptase (Human immunodeficiency virus 1) (UniProt Q72547); assay: Percent inhibition evaluated for anti-RT activity at 0 days of culture; parameters: concentration or dose not given beside the values; settings: concentration not given here; in short: as §3
[18] = molecular target: Human immunodeficiency virus type 1 reverse transcriptase (Human immunodeficiency virus 1) (UniProt Q72547); assay: Percent inhibition measured as the production of HIV reverse transcriptase (RT) in culture supernatant of monocytic U937 on at 11 days at a concentration 1 uM; in short: as §6
[19] = molecular target: Human immunodeficiency virus type 1 reverse transcriptase (Human immunodeficiency virus 1) (UniProt Q72547); assay: Compound ability to inhibit the production of HIV reverse transcriptase (RT) in culture supernatant of CEM-CL13 on at 7 days at a concentration 0.2 uM; in short: as §2
[20] = molecular target: Human immunodeficiency virus type 1 reverse transcriptase (Human immunodeficiency virus 1) (UniProt Q72547); assay: Percent inhibition evaluated for anti-RT activity at 9 days of culture; parameters: concentration or dose not given beside the values; settings: concentration not given here; in short: as §3
CCRF-CEM [21] = assay: Concentration that reduced by 50% the HIV induced CPE (cytopathic effect) on day 19.; settings: Homo sapiens, 456 h, read-out: ED50 (the source's name); in short: as §1
[22] = molecular target: Human immunodeficiency virus type 1 reverse transcriptase (Human immunodeficiency virus 1) (UniProt Q72547); assay: Compound ability to inhibit the production of HIV reverse transcriptase (RT) in preinfected PBL (peripheral blood lymphocytes) at 14 days at a concentration 5 uM; in short: as §4
[23] = molecular target: Human immunodeficiency virus type 1 reverse transcriptase (Human immunodeficiency virus 1) (UniProt Q72547); assay: Compounds were evaluated for anti-RT activity by MTT dose and % cell / viability was reported at 7 days of culture
In short: (§7)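 HIV-1 was preincubated with compound at 25 µM for 60 min at 37 °C, pelleted, and added to CEM-C113 cells (1×10^5 cells/mL) for 60 min at 37 °C. Medium was then replaced without compound. At days 7 and 9, viability was read by MTT assay on 100 µL of cell suspension.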

[24] = molecular target: Human immunodeficiency virus type 1 reverse transcriptase (Human immunodeficiency virus 1) (UniProt Q72547); assay: Compounds were evaluated for anti-RT activity by MTT dose and %protection was reported at 13 days of culture
[25] = molecular target: Human immunodeficiency virus type 1 reverse transcriptase (Human immunodeficiency virus 1) (UniProt Q72547); assay: Compound ability to inhibit the production of HIV reverse transcriptase (RT) in preinfected PBL (peripheral blood lymphocytes) at 14 days at a concentration 1 uM; in short: as §4
CCRF-CEM [26] = assay: Concentration that reduced by 50% the HIV induced CPE (cytopathic effect) on day 7.; settings: Homo sapiens, 168 h, read-out: ED50 (the source's name); in short: as §1
[27] = molecular target: Human immunodeficiency virus type 1 reverse transcriptase (Human immunodeficiency virus 1) (UniProt Q72547); assay: Compounds were evaluated for anti-RT activity by MTT dose and %protection was reported at 7 days of culture; in short: as §7

SMILES | EC50 (CCRF-CEM [1]) | Activity (c.p.m. 50ul-1) [2] | Activity (c.p.m. 50ul-1) [3] | EC50 (CCRF-CEM [4]) | CC50 (CCRF-CEM [5]) | Activity (c.p.m. 50ul-1) [6] | Activity (c.p.m. 50ul-1) [7] | inhibition [8] | CC50 (CCRF-CEM [9]) | inhibition [10] | CC50 (CCRF-CEM [11]) | Activity (c.p.m. 50ul-1) [12] | Activity (c.p.m. 50ul-1) [13] | Activity (c.p.m. 50ul-1) [14] | Cell viability [15] | Activity (c.p.m. 50ul-1) [16] | inhibition [17] | inhibition [18] | Activity (c.p.m. 50ul-1) [19] | inhibition [20] | further results
Cc1cn([C@H]2C[C@H](N=[N+]=[N-])[C@@H](COP(=O)(O)OC[C@H]3OC(O)[C@@H](O)[C@@H](O)[C@@H]3O)O2)c(=O)[nH]c1=O (stereo partly specified) | 600 nM | 85000 | 25000 | 200 nM | 28000 nM | 943 | 22500 | 0% | 24000 nM | 62% | 24000 nM | 137000 | 936 | 24000 | 18% | 19500 | 0% | 5% | 3400 | 0% | EC50 (CCRF-CEM [21]): 200 nM; Activity (c.p.m. 50ul-1) [22]: 4130; Cell viability [23]: 54%; Protection [24]: 3%; Activity (c.p.m. 50ul-1) [25]: 46100; EC50 (CCRF-CEM [26]): 130 nM; Protection [27]: 38%
CCCCCCCCCCCCCCCCOP(=O)(OC[C@H]1OC(O)[C@@H](O)[C@@H](O)[C@@H]1O)OC[C@H]1OC(n2cc(C)c(=O)[nH]c2=O)C[C@@H]1N=[N+]=[N-] (stereo partly specified) | 400 nM | 73000 | 17000 | 300 nM | 2600 nM | 9320 | 35000 | 51% | 2500 nM | 71% | 2500 nM | 225000 | 28000 | 18000 | 25% | 22400 | 30% | 0% | 4000 | 68% | EC50 (CCRF-CEM [21]): 500 nM; Activity (c.p.m. 50ul-1) [22]: 58300; Cell viability [23]: 77%; Protection [24]: 10%; Activity (c.p.m. 50ul-1) [25]: 114000; EC50 (CCRF-CEM [26]): 140 nM; Protection [27]: 68%
Cc1cn([C@H]2C[C@H](N=[N+]=[N-])[C@@H](COP(=O)(O)OCCO[C@H]3O[C@H](CO)[C@@H](O)[C@H](O)[C@@H]3O)O2)c(=O)[nH]c1=O | 600 nM | 70000 | 30000 | 150 nM | 28000 nM | 923 | 25000 | 0% | 30000 nM | 25% | 28000 nM | 174000 | 1100 | 47000 | 20% | 3380 | 0% | 0% | 4400 | 0% | EC50 (CCRF-CEM [21]): 140 nM; Activity (c.p.m. 50ul-1) [22]: 471; Cell viability [23]: 39%; Protection [24]: 7%; Activity (c.p.m. 50ul-1) [25]: 39700; EC50 (CCRF-CEM [26]): 160 nM; Protection [27]: 20%
